The source made the active and inactive calls. No cut-off for these calls is given here.
Assays:
[1] = Intrinsic clearance in rat hepatocytes assessed per million cells at 1 uM after 120 mins by LC-MS/MS method; type: ADME, cell-based, Hepatocyte; conditions: 2 h
[2] = target: Voltage-gated inwardly rectifying potassium channel KCNH2 (Homo sapiens, UniProt Q12809); experiment: Inhibition of human ERG
[3] = system: Liver; experiment: Intrinsic clearance in human liver microsomes at 1 uM after 30 mins by LC-MS/MS method; type: ADME, microsome; conditions: 0.5 h
[4] = target: hERG (KCNH2) (Homo sapiens, UniProt Q12809); experiment: Inhibition of human ERG at 11.1 uM relative to control
[5] = Unbound brain-to-plasma concentration ratio in CD rat at 1 mg/kg, po as cassette dose after 2 hrs by LC-MS/MS method; type: ADME, organism-based; conditions: brain and plasma, read-out: K(p,uu,brain)
[6] = target: T1, Beta-secretase 1 (Homo sapiens, UniProt P56817); experiment: Inhibition of BACE1 in human SH-SY5Y cells assessed as decrease in sAPP-beta release after 16 to 17 hrs; type: cell-based
[7] = target: T1, Beta-secretase 1; experiment: Inhibition of human BACE1 (1 to 460 residues) fused with Fc domain of IgG1 expressed in HEK293 cells preincubated for 10 mins followed by substrate addition measured after 17 mins by TR-FRET assay; type: cell-based
In short: (§1)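 Biochemical protease assays on the human BACE1 or BACE2 enzyme. Both assays use the same fluorescently labelled peptide substrate, designed to span the BACE cleavage site of APP.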

[8] = target: T2, Beta-secretase 2 (Homo sapiens, UniProt Q9Y5Z0); experiment: Inhibition of BACE2 in human MNT1 cells assessed as increase in M-beta accumulation at 10 nM after 24 hrs by Western blot method; type: cell-based; conditions: 0.01 µM
T2 sequence (Q9Y5Z0 whole entry): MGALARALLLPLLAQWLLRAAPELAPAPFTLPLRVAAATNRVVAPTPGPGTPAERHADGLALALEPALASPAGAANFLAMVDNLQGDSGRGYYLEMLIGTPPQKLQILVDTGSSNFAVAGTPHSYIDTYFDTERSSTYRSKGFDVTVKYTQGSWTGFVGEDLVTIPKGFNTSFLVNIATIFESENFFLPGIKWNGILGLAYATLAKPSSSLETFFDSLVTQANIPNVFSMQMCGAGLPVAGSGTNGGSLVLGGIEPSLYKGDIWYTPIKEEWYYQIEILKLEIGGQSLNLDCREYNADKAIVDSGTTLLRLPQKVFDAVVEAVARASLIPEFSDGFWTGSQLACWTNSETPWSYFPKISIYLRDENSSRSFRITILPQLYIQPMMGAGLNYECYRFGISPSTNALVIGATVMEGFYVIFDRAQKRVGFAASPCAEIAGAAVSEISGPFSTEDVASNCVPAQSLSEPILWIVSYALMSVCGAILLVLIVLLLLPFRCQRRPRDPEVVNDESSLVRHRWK
In short: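 Human melanocyte MNT1 cells incubated with a range of inhibitor concentrations or vehicle (0.1% DMSO), then processed to detect parent PMEL (P1) and the proteolytically cleaved Mβ fragment. Mβ accumulation serves as the read-out of BACE2 inhibition.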

[9] = target: T2, Beta-secretase 2; experiment: Inhibition of human BACE2 (1 to 473 residues) using CEVNLDAEFK as substrate preincubated for 10 mins followed by substrate addition measured after 6.5 hrs by TR-FRET assay; in short: as §1
[10] = Unbound brain-to-plasma concentration ratio in CD rat at 5 mg/kg, po as cassette dose after 2 hrs by LC-MS/MS method; type: ADME, organism-based; conditions: brain and plasma, read-out: K(p,uu,brain)
[11] = system: Brain; experiment: Fraction unbound in C57BL/6 mouse brain at 50 mg/kg, po after 3 hrs by LC-MS/MS analysis; type: ADME, organism-based; conditions: in vivo
[12] = system: Mus musculus; experiment: Reduction of amyloid beta-42 levels in C57BL/6 mouse brain at 50 mg/kg, po after 3 hrs by immunoassay relative to vehicle-treated control; type: functional; set-up: scale not given: the % may be the effect or the level left
In short: (§2)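 PK/PD study in C57BL/6 mice given 50 mg/kg orally. Brain Aβ40 and Aβ42 and plasma Aβ40 levels were followed over time alongside free brain and plasma exposure, and compared with vehicle-treated controls.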

[13] = target: T2, Beta-secretase 2; experiment: Inhibition of BACE2 in human MNT1 cells assessed as increase in M-beta accumulation at 10 uM after 24 hrs by Western blot method; type: cell-based
In short: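 Human melanocyte MNT1 cells incubated with a range of inhibitor concentrations or vehicle (0.1% DMSO). Cells then processed to detect parent PMEL (P1) and the proteolytically cleaved Mβ fragment. Mβ fragment accumulation serves as the read-out of BACE2 inhibition.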

[14] = system: Mus musculus; experiment: Reduction of amyloid beta-40 levels in C57BL/6 mouse plasma at 50 mg/kg, po after 1.5 to 16 hrs by immunoassay; type: functional, organism-based; conditions: tested as the 2H-labelled form; in short: as §2
[15] = target: T3, Renin (Homo sapiens) (UniProt P00797); experiment: Inhibition of full length recombinant human renin up to 100 uM using DABCYL-gamma-Abu-Ile-His-Pro-Phe-His-Leu-Val-Ile-His-Thr-EDANS as substrate after 60 mins by spectrophotometric method; conditions: tested as the 2H-labelled form
T3 sequence (whole entry): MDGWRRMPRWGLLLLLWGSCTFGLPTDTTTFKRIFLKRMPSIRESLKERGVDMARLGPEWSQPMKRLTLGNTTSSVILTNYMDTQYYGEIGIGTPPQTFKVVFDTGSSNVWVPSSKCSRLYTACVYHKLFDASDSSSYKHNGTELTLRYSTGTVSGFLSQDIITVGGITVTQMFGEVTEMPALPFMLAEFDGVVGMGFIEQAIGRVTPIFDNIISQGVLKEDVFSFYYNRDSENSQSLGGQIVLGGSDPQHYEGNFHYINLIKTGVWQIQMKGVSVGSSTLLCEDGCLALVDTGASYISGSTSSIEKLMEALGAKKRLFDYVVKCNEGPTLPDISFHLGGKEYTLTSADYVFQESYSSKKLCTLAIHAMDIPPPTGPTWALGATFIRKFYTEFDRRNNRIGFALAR

[16] = target: Cathepsin D (Homo sapiens) (UniProt P07339); experiment: Inhibition of human cathepsin D up to 100 uM using MOCAc-Gly-Lys-Pro-Ile-Leu-Phe-Phe-Arg-Leu-Lys(Dnp)-D-Arg-NH2 as substrate after 10 mins by spectrophotometric method; conditions: tested as the 2H-labelled form
[17] = system: Mus musculus; experiment: Reduction of amyloid beta-42 levels in C57BL/6 mouse brain at 50 mg/kg, po after 1.5 to 16 hrs by immunoassay relative to vehicle-treated control; type: functional, organism-based; conditions: tested as the 2H-labelled form; in short: as §2
[18] = species: Sus scrofa; experiment: Inhibition of pig pepsin up to 100 uM using MOCAc-Ala-Pro-Ala-Lys-Phe-Phe-Arg-Leu-Lys(Dnp)-NH2 as substrate after 60 mins by spectrophotometric method; conditions: tested as the 2H-labelled form
[19] = target: Cathepsin S (Homo sapiens) (UniProt P25774); experiment: Inhibition of full length recombinant human cathepsin S up to 100 uM using Z-Leu-Arg-AMC as substrate after 30 mins by spectrophotometric method; conditions: tested as the 2H-labelled form
[20] = system: Mus musculus; experiment: Reduction of amyloid beta-40 levels in C57BL/6 mouse brain at 50 mg/kg, po after 1.5 to 16 hrs by immunoassay relative to vehicle-treated control; type: functional, organism-based; conditions: tested as the 2H-labelled form; in short: as §2
[21] = Apparent permeability across MDCK cells expressing MDR1 after 2 hrs by LC-MS/MS method; type: ADME, cell-based, Canis lupus familiaris; conditions: dog

T1 sequence (P56817 whole entry, the tested form may be a part): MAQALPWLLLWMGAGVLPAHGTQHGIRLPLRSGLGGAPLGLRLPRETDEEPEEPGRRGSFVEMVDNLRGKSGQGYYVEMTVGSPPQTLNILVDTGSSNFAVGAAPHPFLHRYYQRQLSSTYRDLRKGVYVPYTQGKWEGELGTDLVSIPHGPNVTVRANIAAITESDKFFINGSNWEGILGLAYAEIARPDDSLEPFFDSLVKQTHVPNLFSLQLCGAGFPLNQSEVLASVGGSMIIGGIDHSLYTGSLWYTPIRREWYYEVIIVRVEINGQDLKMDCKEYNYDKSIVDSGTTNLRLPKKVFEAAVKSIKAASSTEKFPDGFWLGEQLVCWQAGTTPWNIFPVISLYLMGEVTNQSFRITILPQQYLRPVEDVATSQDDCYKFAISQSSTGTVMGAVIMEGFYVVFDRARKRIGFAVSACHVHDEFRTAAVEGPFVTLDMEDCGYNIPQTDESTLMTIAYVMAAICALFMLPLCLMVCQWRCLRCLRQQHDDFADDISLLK
hERG (KCNH2), sequence (Q12809 whole entry): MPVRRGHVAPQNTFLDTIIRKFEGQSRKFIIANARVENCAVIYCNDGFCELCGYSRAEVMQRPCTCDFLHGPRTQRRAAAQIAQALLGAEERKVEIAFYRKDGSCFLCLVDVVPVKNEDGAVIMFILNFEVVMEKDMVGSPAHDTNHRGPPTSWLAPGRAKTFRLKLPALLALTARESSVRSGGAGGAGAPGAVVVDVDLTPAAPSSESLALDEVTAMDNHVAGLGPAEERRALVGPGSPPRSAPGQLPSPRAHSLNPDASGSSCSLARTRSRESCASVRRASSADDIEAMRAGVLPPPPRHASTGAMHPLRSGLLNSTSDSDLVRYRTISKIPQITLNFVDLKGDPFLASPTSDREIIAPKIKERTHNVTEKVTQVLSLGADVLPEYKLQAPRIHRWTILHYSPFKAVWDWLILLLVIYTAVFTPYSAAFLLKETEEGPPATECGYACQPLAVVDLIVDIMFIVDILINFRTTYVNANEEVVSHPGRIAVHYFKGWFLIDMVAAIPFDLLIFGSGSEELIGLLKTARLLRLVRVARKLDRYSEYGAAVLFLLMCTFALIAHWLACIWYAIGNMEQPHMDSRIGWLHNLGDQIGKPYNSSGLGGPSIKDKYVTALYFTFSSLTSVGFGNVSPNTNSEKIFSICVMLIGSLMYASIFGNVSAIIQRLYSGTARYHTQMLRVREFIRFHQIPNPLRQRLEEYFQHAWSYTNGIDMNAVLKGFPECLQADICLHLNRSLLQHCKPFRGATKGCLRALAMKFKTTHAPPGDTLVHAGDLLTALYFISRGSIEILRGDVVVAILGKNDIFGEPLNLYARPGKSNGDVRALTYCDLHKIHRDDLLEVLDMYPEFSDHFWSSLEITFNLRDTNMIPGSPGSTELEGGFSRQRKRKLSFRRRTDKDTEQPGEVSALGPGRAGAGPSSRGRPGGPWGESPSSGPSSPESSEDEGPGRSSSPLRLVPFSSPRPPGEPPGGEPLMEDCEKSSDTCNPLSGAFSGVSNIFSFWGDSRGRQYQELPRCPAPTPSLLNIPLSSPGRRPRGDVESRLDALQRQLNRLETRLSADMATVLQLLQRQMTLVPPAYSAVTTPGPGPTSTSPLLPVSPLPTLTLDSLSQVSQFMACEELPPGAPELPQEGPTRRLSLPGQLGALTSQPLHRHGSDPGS
Voltage-gated inwardly rectifying potassium channel KCNH2, sequence (Q12809 whole entry): as above
Cathepsin S (Homo sapiens), sequence (P25774 115-331 limits assumed): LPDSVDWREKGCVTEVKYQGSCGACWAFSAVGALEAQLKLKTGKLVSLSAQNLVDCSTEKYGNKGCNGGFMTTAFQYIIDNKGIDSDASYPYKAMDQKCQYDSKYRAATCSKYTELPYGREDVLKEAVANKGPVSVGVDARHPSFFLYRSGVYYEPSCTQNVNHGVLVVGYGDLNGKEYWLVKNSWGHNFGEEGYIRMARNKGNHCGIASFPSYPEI
Cathepsin D (Homo sapiens), sequence (P07339 65-162 limits assumed): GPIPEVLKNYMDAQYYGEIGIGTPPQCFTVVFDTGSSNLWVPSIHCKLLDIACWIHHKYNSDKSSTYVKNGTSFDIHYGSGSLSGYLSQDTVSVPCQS
Cathepsin D (Homo sapiens), sequence (P07339 169-412 limits assumed): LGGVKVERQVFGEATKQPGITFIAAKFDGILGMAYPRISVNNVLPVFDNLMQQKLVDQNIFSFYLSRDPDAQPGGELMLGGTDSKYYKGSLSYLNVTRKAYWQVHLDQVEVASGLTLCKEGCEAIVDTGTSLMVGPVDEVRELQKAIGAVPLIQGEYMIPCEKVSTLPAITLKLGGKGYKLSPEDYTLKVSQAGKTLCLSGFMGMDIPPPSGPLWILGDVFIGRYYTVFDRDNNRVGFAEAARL

[2H]C1([2H])OC(N)=N[C@]12c1cc(-c3cncnc3)ccc1C[C@]21CC[C@@H](OC)[C@H](C)C1
CLH [1]: 82 µL/min/10^6 cells
IC50 [2]: > 33 µM
CLH [3]: 52.4 µL/min/mg

[2H]C1([2H])OC(N)=N[C@]12c1cc(-c3cncnc3)ccc1C[C@]21CC[C@@H](OC)[C@H](CC)C1
CLH [1]: 138 µL/min/10^6 cells
inhibition at 11.1 µM [4]: 15%
CLH [3]: 149 µL/min/mg

COc1cc(C#N)cc(-c2ccc3c(c2)[C@@]2(COC(N)=N2)[C@]2(CC[C@H](OC)CC2)C3)c1
CLH [1]: 23.9 µL/min/10^6 cells
CLH [3]: 13.9 µL/min/mg
Kp uu at 2 h [5]: 0.07

[2H]C1([2H])OC(N)=N[C@]12c1cc(-c3cccnc3)ccc1C[C@]21CC[C@@H](OC)CC1
IC50 [6]: 0.007 µM
Ki [7]: 0.43 µM

NC1=N[C@@](c2cccc(-c3cncnc3)c2)(c2ccnc(C(F)F)c2)c2cccc(F)c21 [AZD-3839]
inhibition (INH) [8]: Active
IC50 [9]: 0.0009 µM

[2H]C1([2H])OC(N)=N[C@]12c1cc(-c3cncnc3)ccc1C[C@@]21C[C@@H](C)[C@H](OC)[C@@H](C)C1 (racemic)
CLH [1]: 137 µL/min/10^6 cells
CLH [3]: 187 µL/min/mg

[2H]C1([2H])OC(N)=N[C@]12c1cc(-c3cc(C#N)cc(OC)c3)ccc1C[C@]21CC[C@@H](OC)CC1
CLH [1]: 25.1 µL/min/10^6 cells
Kp uu at 2 h [10]: 0.27
CLH [3]: 15.7 µL/min/mg

[2H]C1([2H])OC(N)=N[C@]12c1cc(-c3cncnc3)ccc1C[C@@]21CC[C@H](OC)[C@@H](CC)C1
CLH [1]: 158 µL/min/10^6 cells
inhibition at 11.1 µM [4]: 29%
CLH [3]: 153 µL/min/mg

[2H]C1([2H])OC(N)=N[C@]12c1cc(-c3cncnc3)ccc1C[C@@]21CC[C@H](OC)[C@@H](C)C1
Drug uptake(free) [11]: 50 nM
CLH [1]: 66 µL/min/10^6 cells
IC50 [2]: > 33 µM
Activity [12]: 30%
inhibition (INH) [13]: Active
CLH [3]: 47 µL/min/mg

[2H]C1([2H])OC(N)=N[C@]12c1cc(-c3cc(Cl)cc(C#N)c3)ccc1C[C@]21CC[C@@H](OC)CC1
CLH [1]: 8.7 µL/min/10^6 cells
Kp uu at 2 h [10]: 0.68
CLH [3]: 11.5 µL/min/mg

CO[C@H]1CC[C@@]2(Cc3ccc(-c4cncnc4)cc3[C@@]23COC(N)=N3)C[C@@H]1C
Activity [14]: Active
inhibition [15]: inactive
inhibition [16]: inactive
Activity [17]: inactive
inhibition [18]: inactive
inhibition [19]: inactive
Activity [20]: inactive

CO[C@H]1CC[C@]2(CC1)Cc1ccc(-c3cc(Cl)cc(C#N)c3)cc1[C@@]21COC(N)=N1
CLH [1]: 11.6 µL/min/10^6 cells
permeability [21]: Impermeable
CLH [3]: 11.1 µL/min/mg
Kp uu at 2 h [5]: 0.21

[2H]C1([2H])OC(N)=N[C@]12c1cc(-c3cncnc3)ccc1C[C@]21CC[C@@H](OC)CC1
IC50 [6]: 0.007 µM
Ki [7]: 0.134 µM
